Reference: ChEMBL document CHEMBL3627597, “Synthesis of Fluorine-Containing Phosphodiesterase 10A (PDE10A) Inhibitors and the In Vivo Evaluation of F-18 Labeled PDE10A PET Tracers in Rodent and Nonhuman Primate” (J Med Chem, 2015)

Key:
Blood [1] = assay: Biodistribution in Sprague-Dawley rat blood at 1.48 to 2.22 MBq, iv measured at 5 mins by gamma counting analysis; type: ADME, organism-based; conditions: in vivo
Outline: (§1)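 Male Sprague-Dawley rats (250 - 400 g), tail-vein injection of 1.48 - 2.22 MBq radiotracer under 2.5% isoflurane in oxygen; n=4 per time point, euthanized at 5, 30 and 60 min p.i. Brain regions obtained by gross dissection; peripheral tissues collected. Samples weighed, gamma-counted against a diluted-injectate standard; %ID/g calculated.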

Liver [2] = assay: Biodistribution in Sprague-Dawley rat liver at 1.48 to 2.22 MBq, iv measured at 5 mins by gamma counting analysis; type: ADME, organism-based; conditions: in vivo; outline: as §1
Kidney [3] = assay: Biodistribution in Sprague-Dawley rat kidney at 1.48 to 2.22 MBq, iv measured at 5 mins by gamma counting analysis; type: ADME, organism-based; conditions: in vivo; outline: as §1
Muscle tissue [4] = assay: Biodistribution in Sprague-Dawley rat muscle at 1.48 to 2.22 MBq, iv measured at 5 mins by gamma counting analysis; type: ADME, organism-based; conditions: in vivo; outline: as §1
Rattus norvegicus [5] = assay: Biodistribution in Sprague-Dawley rat fat tissue at 1.48 to 2.22 MBq, iv measured at 5 mins by gamma counting analysis; type: ADME, organism-based, Adipose tissue; conditions: in vivo; outline: as §1
Bone [6] = assay: Biodistribution in Sprague-Dawley rat bone at 1.48 to 2.22 MBq, iv measured at 5 mins by gamma counting analysis; type: ADME, organism-based, Bone element; conditions: in vivo; outline: as §1
Brain [7] = assay: Biodistribution in Sprague-Dawley rat brain at 1.48 to 2.22 MBq, iv measured at 5 mins by gamma counting analysis; type: ADME, organism-based; conditions: in vivo; outline: as §1
Blood [8] = assay: Biodistribution in Sprague-Dawley rat blood at 1.48 to 2.22 MBq, iv measured at 30 mins by gamma counting analysis; type: ADME, organism-based; conditions: in vivo, 0.5 h; outline: as §1
Liver [9] = assay: Biodistribution in Sprague-Dawley rat liver at 1.48 to 2.22 MBq, iv measured at 30 mins by gamma counting analysis; type: ADME, organism-based; conditions: in vivo, 0.5 h; outline: as §1
Kidney [10] = assay: Biodistribution in Sprague-Dawley rat kidney at 1.48 to 2.22 MBq, iv measured at 30 mins by gamma counting analysis; type: ADME, organism-based; conditions: in vivo, 0.5 h; outline: as §1
Muscle tissue [11] = assay: Biodistribution in Sprague-Dawley rat muscle at 1.48 to 2.22 MBq, iv measured at 30 mins by gamma counting analysis; type: ADME, organism-based; conditions: in vivo, 0.5 h; outline: as §1
Rattus norvegicus [12] = assay: Biodistribution in Sprague-Dawley rat fat tissue at 1.48 to 2.22 MBq, iv measured at 30 mins by gamma counting analysis; type: ADME, organism-based, Adipose tissue; conditions: in vivo, 0.5 h; outline: as §1
Bone [13] = assay: Biodistribution in Sprague-Dawley rat bone at 1.48 to 2.22 MBq, iv measured at 30 mins by gamma counting analysis; type: ADME, organism-based, Bone element; conditions: in vivo, 0.5 h; outline: as §1
Brain [14] = assay: Biodistribution in Sprague-Dawley rat brain at 1.48 to 2.22 MBq, iv measured at 30 mins by gamma counting analysis; type: ADME, organism-based; conditions: in vivo, 0.5 h; outline: as §1
Blood [15] = assay: Biodistribution in Sprague-Dawley rat blood at 1.48 to 2.22 MBq, iv measured at 60 mins by gamma counting analysis; type: ADME, organism-based; conditions: in vivo, 1 h; outline: as §1
Liver [16] = assay: Biodistribution in Sprague-Dawley rat liver at 1.48 to 2.22 MBq, iv measured at 60 mins by gamma counting analysis; type: ADME, organism-based; conditions: in vivo, 1 h; outline: as §1
Kidney [17] = assay: Biodistribution in Sprague-Dawley rat kidney at 1.48 to 2.22 MBq, iv measured at 60 mins by gamma counting analysis; type: ADME, organism-based; conditions: in vivo, 1 h; outline: as §1
Muscle tissue [18] = assay: Biodistribution in Sprague-Dawley rat muscle at 1.48 to 2.22 MBq, iv measured at 60 mins by gamma counting analysis; type: ADME, organism-based; conditions: in vivo, 1 h; outline: as §1
Rattus norvegicus [19] = assay: Biodistribution in Sprague-Dawley rat fat tissue at 1.48 to 2.22 MBq, iv measured at 60 mins by gamma counting analysis; type: ADME, organism-based, Adipose tissue; conditions: in vivo, 1 h; outline: as §1
Bone [20] = assay: Biodistribution in Sprague-Dawley rat bone at 1.48 to 2.22 MBq, iv measured at 60 mins by gamma counting analysis; type: ADME, organism-based, Bone element; conditions: in vivo, 1 h; outline: as §1
Brain [21] = assay: Biodistribution in Sprague-Dawley rat brain at 1.48 to 2.22 MBq, iv measured at 60 mins by gamma counting analysis; type: ADME, organism-based; conditions: in vivo, 1 h; outline: as §1
Striatum = assay: Biodistribution in Sprague-Dawley rat striatum at 1.48 to 2.22 MBq, iv measured at 30 mins by gamma counting analysis; type: ADME, organism-based; conditions: in vivo, 0.5 h; outline: as §1
[22] = Ratio of drug level in striatum to cerebellum in Sprague-Dawley rat at 1.48 to 2.22 MBq, iv measured at 5 to 30 mins by gamma counting analysis; type: ADME, organism-based; conditions: in vivo
Outline: (§2)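 Striatum, cerebellum and cortex obtained by gross dissection from Sprague-Dawley rats (250 - 400 g, n=4 per time point) after tail-vein injection of 1.48 - 2.22 MBq under isoflurane anesthesia. Tissues weighed and gamma-counted with an injectate standard to give %ID/g; ratios taken from striatal versus non-target uptake.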

Nucleic Acid = assay: Ratio of drug level in striatum to cortex in Sprague-Dawley rat at 1.48 to 2.22 MBq, iv measured at 5 to 30 mins by gamma counting analysis; type: ADME, organism-based; conditions: in vivo; outline: as §2
[23] = biological target: cAMP and cAMP-inhibited cGMP 3',5'-cyclic phosphodiesterase 10A (Homo sapiens, UniProt Q9Y233); assay: Inhibition of recombinant human PDE10A assessed as reduction of [3H]-cAMP hydrolysis preincubated for 5 mins followed by [3H]-cAMP addition measured after 20 mins by scintillation proximity assay
Sequence of cAMP and cAMP-inhibited cGMP 3',5'-cyclic phosphodiesterase 10A (Q9Y233 whole entry): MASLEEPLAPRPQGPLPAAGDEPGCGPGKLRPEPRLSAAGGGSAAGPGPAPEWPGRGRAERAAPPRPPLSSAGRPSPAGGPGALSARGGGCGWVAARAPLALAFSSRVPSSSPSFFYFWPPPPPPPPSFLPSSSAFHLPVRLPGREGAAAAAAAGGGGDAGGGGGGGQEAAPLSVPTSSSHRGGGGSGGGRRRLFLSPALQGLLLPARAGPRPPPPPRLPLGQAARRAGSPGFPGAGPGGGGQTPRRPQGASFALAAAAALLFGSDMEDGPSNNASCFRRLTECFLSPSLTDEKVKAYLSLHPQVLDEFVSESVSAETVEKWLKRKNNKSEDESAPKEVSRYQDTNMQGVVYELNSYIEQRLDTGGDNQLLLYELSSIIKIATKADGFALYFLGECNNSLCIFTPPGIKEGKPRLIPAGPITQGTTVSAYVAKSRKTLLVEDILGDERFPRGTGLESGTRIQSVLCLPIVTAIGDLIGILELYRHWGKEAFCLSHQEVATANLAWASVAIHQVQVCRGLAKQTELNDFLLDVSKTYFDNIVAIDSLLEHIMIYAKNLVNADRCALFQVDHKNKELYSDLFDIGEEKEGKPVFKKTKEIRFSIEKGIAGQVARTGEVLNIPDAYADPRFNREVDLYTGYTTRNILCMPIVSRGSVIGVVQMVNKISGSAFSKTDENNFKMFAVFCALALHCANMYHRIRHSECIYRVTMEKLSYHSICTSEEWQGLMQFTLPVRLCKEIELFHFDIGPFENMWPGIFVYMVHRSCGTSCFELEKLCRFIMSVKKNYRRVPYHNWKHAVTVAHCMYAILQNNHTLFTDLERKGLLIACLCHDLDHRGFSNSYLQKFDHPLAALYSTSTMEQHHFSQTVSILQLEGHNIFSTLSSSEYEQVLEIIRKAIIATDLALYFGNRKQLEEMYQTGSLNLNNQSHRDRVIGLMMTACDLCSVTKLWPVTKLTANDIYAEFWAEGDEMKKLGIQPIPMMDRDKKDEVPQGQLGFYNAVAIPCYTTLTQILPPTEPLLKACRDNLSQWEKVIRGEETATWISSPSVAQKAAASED
Outline: (§3)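 Recombinant human PDE with [3H]cAMP scintillation proximity assay. Enzyme used at a level within the linear range. Inhibitor (DMSO serial dilutions) plus enzyme held 5 min on ice, then [3H]cAMP added at 1/3 Km (1.48 kBq/mL), 20 min on ice (~30% turnover). Stopped with yttrium silicate SPA beads; settled 1.5 h at rt and counted. IC50 from one-site nonlinear fit, at least two independent runs, ± SD.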

[24] = biological target: cGMP-inhibited 3',5'-cyclic phosphodiesterase 3A (Homo sapiens, UniProt Q14432); assay: Inhibition of recombinant human PDE3A assessed as reduction of [3H]-cAMP hydrolysis preincubated for 5 mins followed by [3H]-cAMP addition measured after 20 mins by scintillation proximity assay; outline: as §3
Sequence of cGMP-inhibited 3',5'-cyclic phosphodiesterase 3A (Q14432 whole entry): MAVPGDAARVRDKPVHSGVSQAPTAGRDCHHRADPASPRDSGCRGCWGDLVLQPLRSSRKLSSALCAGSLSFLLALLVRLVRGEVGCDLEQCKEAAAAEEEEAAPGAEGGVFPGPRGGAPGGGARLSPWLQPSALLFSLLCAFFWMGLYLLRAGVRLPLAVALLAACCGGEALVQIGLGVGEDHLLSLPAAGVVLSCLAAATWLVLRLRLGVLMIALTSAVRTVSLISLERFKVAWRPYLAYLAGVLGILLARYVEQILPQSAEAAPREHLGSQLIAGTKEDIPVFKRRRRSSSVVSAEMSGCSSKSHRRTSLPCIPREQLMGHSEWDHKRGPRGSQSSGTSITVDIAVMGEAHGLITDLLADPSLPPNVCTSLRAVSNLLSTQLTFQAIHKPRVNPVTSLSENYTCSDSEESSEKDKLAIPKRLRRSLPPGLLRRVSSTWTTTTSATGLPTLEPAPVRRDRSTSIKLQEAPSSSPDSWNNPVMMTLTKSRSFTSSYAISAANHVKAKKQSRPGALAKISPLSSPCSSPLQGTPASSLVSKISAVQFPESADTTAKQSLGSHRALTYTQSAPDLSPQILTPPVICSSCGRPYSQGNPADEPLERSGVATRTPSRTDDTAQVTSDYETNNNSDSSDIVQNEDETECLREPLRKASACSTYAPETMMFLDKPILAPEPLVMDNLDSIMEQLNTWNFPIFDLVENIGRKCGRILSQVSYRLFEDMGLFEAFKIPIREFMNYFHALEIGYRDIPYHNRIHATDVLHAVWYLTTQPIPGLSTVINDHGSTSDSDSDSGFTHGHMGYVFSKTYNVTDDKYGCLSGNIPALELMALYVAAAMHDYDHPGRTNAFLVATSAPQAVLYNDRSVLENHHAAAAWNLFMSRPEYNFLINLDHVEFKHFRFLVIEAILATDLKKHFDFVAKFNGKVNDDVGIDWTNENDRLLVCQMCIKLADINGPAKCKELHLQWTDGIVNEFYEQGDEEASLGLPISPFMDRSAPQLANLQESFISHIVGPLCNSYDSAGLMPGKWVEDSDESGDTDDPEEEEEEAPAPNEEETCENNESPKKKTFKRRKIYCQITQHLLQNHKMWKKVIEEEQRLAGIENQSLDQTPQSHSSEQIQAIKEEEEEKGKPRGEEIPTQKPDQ

[25] = biological target: cGMP-inhibited 3',5'-cyclic phosphodiesterase 3B (Homo sapiens, UniProt Q13370); assay: Inhibition of recombinant human PDE3B assessed as reduction of [3H]-cAMP hydrolysis preincubated for 5 mins followed by [3H]-cAMP addition measured after 20 mins by scintillation proximity assay; outline: as §3
Sequence of cGMP-inhibited 3',5'-cyclic phosphodiesterase 3B (Q13370 whole entry): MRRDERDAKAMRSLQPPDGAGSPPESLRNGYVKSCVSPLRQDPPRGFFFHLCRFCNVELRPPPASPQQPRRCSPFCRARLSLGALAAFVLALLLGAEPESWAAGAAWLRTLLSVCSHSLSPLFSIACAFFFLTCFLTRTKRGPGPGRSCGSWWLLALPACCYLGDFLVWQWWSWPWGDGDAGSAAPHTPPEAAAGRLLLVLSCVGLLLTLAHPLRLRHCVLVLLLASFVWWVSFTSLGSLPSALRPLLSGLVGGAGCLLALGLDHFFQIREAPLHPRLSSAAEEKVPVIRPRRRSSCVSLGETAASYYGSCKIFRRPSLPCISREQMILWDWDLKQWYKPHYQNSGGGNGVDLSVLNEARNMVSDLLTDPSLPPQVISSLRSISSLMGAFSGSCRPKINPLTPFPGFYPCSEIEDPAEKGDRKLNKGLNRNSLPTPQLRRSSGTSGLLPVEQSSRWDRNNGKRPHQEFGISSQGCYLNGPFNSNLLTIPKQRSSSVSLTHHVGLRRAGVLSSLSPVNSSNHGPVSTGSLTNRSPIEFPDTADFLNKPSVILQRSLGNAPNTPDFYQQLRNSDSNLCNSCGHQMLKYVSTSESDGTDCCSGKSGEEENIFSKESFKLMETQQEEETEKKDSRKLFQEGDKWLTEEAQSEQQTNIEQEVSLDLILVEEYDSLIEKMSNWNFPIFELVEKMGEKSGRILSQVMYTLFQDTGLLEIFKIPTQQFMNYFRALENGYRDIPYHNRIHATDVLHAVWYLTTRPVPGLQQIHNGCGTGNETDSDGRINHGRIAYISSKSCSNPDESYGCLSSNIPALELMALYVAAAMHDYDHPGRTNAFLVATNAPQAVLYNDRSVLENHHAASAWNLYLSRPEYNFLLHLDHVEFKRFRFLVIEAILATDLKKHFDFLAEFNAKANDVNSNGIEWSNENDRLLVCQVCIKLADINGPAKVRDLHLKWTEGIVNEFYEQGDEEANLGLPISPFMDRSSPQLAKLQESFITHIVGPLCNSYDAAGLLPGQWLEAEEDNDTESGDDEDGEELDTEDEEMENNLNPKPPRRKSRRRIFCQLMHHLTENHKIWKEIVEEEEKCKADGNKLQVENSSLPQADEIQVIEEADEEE

[26] = biological target: 3',5'-cyclic-AMP phosphodiesterase 4A (Homo sapiens, UniProt P27815); assay: Inhibition of recombinant human PDE4A assessed as reduction of [3H]-cAMP hydrolysis preincubated for 5 mins followed by [3H]-cAMP addition measured after 20 mins by scintillation proximity assay; outline: as §3
Sequence of 3',5'-cyclic-AMP phosphodiesterase 4A (P27815 whole entry): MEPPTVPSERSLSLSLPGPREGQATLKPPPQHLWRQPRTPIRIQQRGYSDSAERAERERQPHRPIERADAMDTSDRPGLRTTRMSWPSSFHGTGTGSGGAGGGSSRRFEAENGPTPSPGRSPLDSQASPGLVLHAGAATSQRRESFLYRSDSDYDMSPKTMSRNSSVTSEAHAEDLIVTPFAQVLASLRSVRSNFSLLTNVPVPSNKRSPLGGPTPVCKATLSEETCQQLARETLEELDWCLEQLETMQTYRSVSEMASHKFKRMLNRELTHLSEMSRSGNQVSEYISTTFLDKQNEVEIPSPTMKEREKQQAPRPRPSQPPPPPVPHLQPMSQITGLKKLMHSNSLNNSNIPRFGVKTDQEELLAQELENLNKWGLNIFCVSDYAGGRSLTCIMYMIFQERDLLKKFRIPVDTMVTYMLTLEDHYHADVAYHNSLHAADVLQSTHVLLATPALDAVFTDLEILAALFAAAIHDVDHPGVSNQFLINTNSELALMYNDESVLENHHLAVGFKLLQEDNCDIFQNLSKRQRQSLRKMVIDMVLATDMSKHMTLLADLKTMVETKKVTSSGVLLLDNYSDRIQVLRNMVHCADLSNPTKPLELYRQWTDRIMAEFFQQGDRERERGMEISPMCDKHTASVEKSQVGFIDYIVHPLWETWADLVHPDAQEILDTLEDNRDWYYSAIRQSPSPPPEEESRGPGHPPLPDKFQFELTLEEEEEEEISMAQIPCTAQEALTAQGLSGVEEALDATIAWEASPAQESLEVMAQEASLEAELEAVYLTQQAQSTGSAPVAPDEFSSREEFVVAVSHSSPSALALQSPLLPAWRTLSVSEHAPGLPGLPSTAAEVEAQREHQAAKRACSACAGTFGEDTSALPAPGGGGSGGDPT

[27] = biological target: 3',5'-cyclic-AMP phosphodiesterase 4B (Homo sapiens, UniProt Q07343); assay: Inhibition of recombinant human PDE4B assessed as reduction of [3H]-cAMP hydrolysis preincubated for 5 mins followed by [3H]-cAMP addition measured after 20 mins by scintillation proximity assay; outline: as §3
Sequence of 3',5'-cyclic-AMP phosphodiesterase 4B (Q07343 whole entry): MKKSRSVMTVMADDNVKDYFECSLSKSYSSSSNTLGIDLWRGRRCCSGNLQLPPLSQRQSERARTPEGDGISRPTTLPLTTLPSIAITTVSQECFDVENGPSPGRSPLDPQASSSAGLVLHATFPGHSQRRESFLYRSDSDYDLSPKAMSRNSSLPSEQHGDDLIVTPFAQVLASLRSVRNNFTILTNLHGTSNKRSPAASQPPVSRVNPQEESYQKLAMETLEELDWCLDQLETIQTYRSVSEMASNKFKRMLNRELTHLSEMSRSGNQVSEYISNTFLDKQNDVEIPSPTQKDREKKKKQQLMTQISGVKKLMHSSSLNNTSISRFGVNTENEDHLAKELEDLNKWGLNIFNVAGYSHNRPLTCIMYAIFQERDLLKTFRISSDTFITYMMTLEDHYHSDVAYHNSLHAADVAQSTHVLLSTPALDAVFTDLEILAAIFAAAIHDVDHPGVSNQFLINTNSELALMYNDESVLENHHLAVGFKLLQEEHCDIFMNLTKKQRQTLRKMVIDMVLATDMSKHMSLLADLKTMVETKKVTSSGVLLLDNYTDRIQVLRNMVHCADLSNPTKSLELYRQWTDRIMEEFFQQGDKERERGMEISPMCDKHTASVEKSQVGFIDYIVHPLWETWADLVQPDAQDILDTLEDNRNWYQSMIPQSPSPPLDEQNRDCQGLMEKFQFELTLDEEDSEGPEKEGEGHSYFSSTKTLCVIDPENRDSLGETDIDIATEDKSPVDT

Homo sapiens [28] = species: Homo sapiens; assay: Selectivity ratio of IC50 for recombinant human PDE3A to IC50 for recombinant human PDE10A
Homo sapiens [29] = species: Homo sapiens; assay: Selectivity ratio of IC50 for recombinant human PDE3B to IC50 for recombinant human PDE10A
Homo sapiens [30] = species: Homo sapiens; assay: Selectivity ratio of IC50 for recombinant human PDE4A to IC50 for recombinant human PDE10A
Homo sapiens [31] = species: Homo sapiens; assay: Selectivity ratio of IC50 for recombinant human PDE4B to IC50 for recombinant human PDE10A

## Cn1cc(-c2ccncc2)c(-c2ccc(OCc3cc([18F])c4ccccc4n3)cc2)n1
Blood [1]
  Drug uptake: 0.353 % ID/g
Liver [2]
  Drug uptake: 6.87 % ID/g
Kidney [3]
  Drug uptake: 1.887 % ID/g
Muscle tissue [4]
  Drug uptake: 0.339 % ID/g
Rattus norvegicus [5]
  Drug uptake: 0.404 % ID/g
Bone [6]
  Drug uptake: 0.522 % ID/g
Brain [7]
  Drug uptake: 0.41 % ID/g
Blood [8]
  Drug uptake: 0.376 % ID/g
Liver [9]
  Drug uptake: 3 % ID/g
Kidney [10]
  Drug uptake: 1.034 % ID/g
Muscle tissue [11]
  Drug uptake: 0.236 % ID/g
Rattus norvegicus [12]
  Drug uptake: 0.576 % ID/g
Bone [13]
  Drug uptake: 4.035 % ID/g
Brain [14]
  Drug uptake: 0.191 % ID/g
Blood [15]
  Drug uptake: 0.15 % ID/g
Liver [16]
  Drug uptake: 1.6 % ID/g
Kidney [17]
  Drug uptake: 0.533 % ID/g
Muscle tissue [18]
  Drug uptake: 0.092 % ID/g
Rattus norvegicus [19]
  Drug uptake: 0.477 % ID/g
Bone [20]
  Drug uptake: 6.3 % ID/g
Brain [21]
  Drug uptake: 0.125 % ID/g
Striatum
  Drug uptake: Active
[22]
  Ratio: > 2
Nucleic Acid
  Ratio: > 2

## Cn1cc(-c2ccncc2)c(-c2ccc(OCc3cc(COCC[18F])c4ccccc4n3)cc2)n1
Blood [1]
  Drug uptake: 0.44 % ID/g
Liver [2]
  Drug uptake: 3.99 % ID/g
Kidney [3]
  Drug uptake: 0.981 % ID/g
Muscle tissue [4]
  Drug uptake: 0.155 % ID/g
Rattus norvegicus [5]
  Drug uptake: 0.139 % ID/g
Bone [6]
  Drug uptake: 0.133 % ID/g
Brain [7]
  Drug uptake: 0.213 % ID/g
Blood [8]
  Drug uptake: 0.424 % ID/g
Liver [9]
  Drug uptake: 0.987 % ID/g
Kidney [10]
  Drug uptake: 0.632 % ID/g
Muscle tissue [11]
  Drug uptake: 0.265 % ID/g
Rattus norvegicus [12]
  Drug uptake: 0.139 % ID/g
Bone [13]
  Drug uptake: 0.17 % ID/g
Brain [14]
  Drug uptake: 0.353 % ID/g
Blood [15]
  Drug uptake: 0.401 % ID/g
Liver [16]
  Drug uptake: 0.554 % ID/g
Kidney [17]
  Drug uptake: 0.485 % ID/g
Muscle tissue [18]
  Drug uptake: 0.228 % ID/g
Rattus norvegicus [19]
  Drug uptake: 0.066 % ID/g
Bone [20]
  Drug uptake: 0.337 % ID/g
Brain [21]
  Drug uptake: 0.343 % ID/g
Striatum
  Drug uptake: Active

## Cn1cc(-c2ccncc2)c(-c2ccc(OCc3cc(OCCOCCOCC[18F])c4ccccc4n3)cc2)n1
Blood [1]
  Drug uptake: 0.699 % ID/g
Liver [2]
  Drug uptake: 4.74 % ID/g
Kidney [3]
  Drug uptake: 5.969 % ID/g
Muscle tissue [4]
  Drug uptake: 0.419 % ID/g
Rattus norvegicus [5]
  Drug uptake: 0.225 % ID/g
Bone [6]
  Drug uptake: 0.487 % ID/g
Brain [7]
  Drug uptake: 0.353 % ID/g
Blood [8]
  Drug uptake: 0.771 % ID/g
Liver [9]
  Drug uptake: 1.53 % ID/g
Kidney [10]
  Drug uptake: 1.793 % ID/g
Muscle tissue [11]
  Drug uptake: 0.488 % ID/g
Rattus norvegicus [12]
  Drug uptake: 0.254 % ID/g
Bone [13]
  Drug uptake: 0.441 % ID/g
Brain [14]
  Drug uptake: 0.509 % ID/g
Blood [15]
  Drug uptake: 0.646 % ID/g
Liver [16]
  Drug uptake: 0.527 % ID/g
Kidney [17]
  Drug uptake: 1.037 % ID/g
Muscle tissue [18]
  Drug uptake: 0.379 % ID/g
Rattus norvegicus [19]
  Drug uptake: 0.123 % ID/g
Bone [20]
  Drug uptake: 0.49 % ID/g
Brain [21]
  Drug uptake: 0.421 % ID/g
Striatum
  Drug uptake: Active

## Cn1cc(-c2ccncc2)c(-c2ccc(OCc3cc(CCC[18F])c4ccccc4n3)cc2)n1
Blood [1]
  Drug uptake: 0.459 % ID/g
Liver [2]
  Drug uptake: 9.99 % ID/g
Kidney [3]
  Drug uptake: 2.471 % ID/g
Muscle tissue [4]
  Drug uptake: 0.223 % ID/g
Rattus norvegicus [5]
  Drug uptake: 0.22 % ID/g
Bone [6]
  Drug uptake: 0.222 % ID/g
Brain [7]
  Drug uptake: 0.114 % ID/g
Blood [8]
  Drug uptake: 0.345 % ID/g
Liver [9]
  Drug uptake: 5.67 % ID/g
Kidney [10]
  Drug uptake: 1.364 % ID/g
Muscle tissue [11]
  Drug uptake: 0.178 % ID/g
Rattus norvegicus [12]
  Drug uptake: 0.491 % ID/g
Bone [13]
  Drug uptake: 1.418 % ID/g
Brain [14]
  Drug uptake: 0.046 % ID/g
Blood [15]
  Drug uptake: 0.345 % ID/g
Liver [16]
  Drug uptake: 6.79 % ID/g
Kidney [17]
  Drug uptake: 1.216 % ID/g
Muscle tissue [18]
  Drug uptake: 0.103 % ID/g
Rattus norvegicus [19]
  Drug uptake: 0.368 % ID/g
Bone [20]
  Drug uptake: 2.037 % ID/g
Brain [21]
  Drug uptake: 0.026 % ID/g
Striatum
  Drug uptake: Active
[22]
  Ratio: > 2
Nucleic Acid
  Ratio: > 2

## Cn1ncc(-c2ccncc2)c1-c1ccc(OCc2cc(-n3cc(CCF)nn3)c3ccccc3n2)cc1
[23]
  IC50: 0.00498 µM
[24]
  IC50: 0.81 µM
[25]
  IC50: 16.2 µM
[26]
  IC50: 1.86 µM
[27]
  IC50: 0.9 µM
Homo sapiens [28]
  Ratio IC50: > 210
Homo sapiens [29]
  Ratio IC50: > 210
Homo sapiens [30]
  Ratio IC50: > 210
Homo sapiens [31]
  Ratio IC50: > 210
